Among the data in BindingDB's records for doi:10.1021/jm020545z (Amorepacific R&D Center, 2004) are IC50 values, retold here.

The term IC50 denotes the concentration at which inhibition is half-maximal. A high value points to weaker potency in that assay.

For the assay, the target named is T1, Prostaglandin G/H synthase 1 (Mus musculus, UniProt P22437).
T1 sequence (P22437 whole entry): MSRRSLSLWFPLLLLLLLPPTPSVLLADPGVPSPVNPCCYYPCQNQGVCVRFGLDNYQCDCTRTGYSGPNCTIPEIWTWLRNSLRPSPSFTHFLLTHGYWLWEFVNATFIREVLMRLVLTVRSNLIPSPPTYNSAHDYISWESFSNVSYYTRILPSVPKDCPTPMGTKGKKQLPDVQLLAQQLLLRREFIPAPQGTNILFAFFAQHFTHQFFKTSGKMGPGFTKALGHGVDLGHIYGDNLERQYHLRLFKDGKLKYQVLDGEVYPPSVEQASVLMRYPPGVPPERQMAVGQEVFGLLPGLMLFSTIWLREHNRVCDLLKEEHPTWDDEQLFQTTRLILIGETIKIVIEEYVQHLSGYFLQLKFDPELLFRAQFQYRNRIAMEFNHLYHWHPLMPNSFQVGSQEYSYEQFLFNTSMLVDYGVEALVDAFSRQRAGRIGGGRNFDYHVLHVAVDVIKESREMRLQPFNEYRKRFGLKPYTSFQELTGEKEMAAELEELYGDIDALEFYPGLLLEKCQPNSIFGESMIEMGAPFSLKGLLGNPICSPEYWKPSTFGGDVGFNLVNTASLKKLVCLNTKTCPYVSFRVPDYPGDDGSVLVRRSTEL
The assay is described as follows: In vitro inhibitory activity against prostaglandin G/H synthase 1 using mouse peritoneal macrophage method. A digest of the protocol:
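Freshly harvested mouse peritoneal macrophages were the enzyme source. Cells were preincubated 10 min at 37 °C with inhibitor in DMSO, then stimulated with calcium ionophore A23187 for 10 min. The reaction was stopped with indomethacin in 0.1% BSA buffer and centrifuged, and supernatant TXB₂ was measured by ELISA.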

SMILES strings stand for the structures. A value given as a limit tells only on which side of the number the result lay.

With `CC1(C)OC(c2ccc(S(N)(=O)=O)cc2)=C(c2ccco2)C1=O`, the IC50 was over 29.9 µM.
